Calls of active or inactive are those of the source. No cut-off for these calls is given here.

The values that follow come from ChEMBL document CHEMBL1926519, “B-Ring-modified and/or 5-demethylated nobiletin congeners: inhibitory activity against pro-MMP-9 production” (Bioorg Med Chem, 2011).

Data set [1] can be described thus: Cytotoxicity against human SRA 01/04 cells at 64 uM after 24 hrs by LDH release assay. It is filed as cell-based. A digest of the protocol:
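SRA01/04 lens epithelial cells seeded at 5,000/well, after 15–18 h washed with serum-free medium and exposed 24 h to test sample, final 64 lmol/L from DMSO stock. LDH in supernatant read at 570 nm. Percent specific release = (S−N)/(P−N)×100, P being 0.2% Tween-20 lysis and N cell- and serum-free medium. Triplicate means.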
For orientation: Release of lactate dehydrogenase indicates damage to the cell membrane.

The nature of data set [2]: Inhibition of PMA-stimulated pro MMP9 production in human SRA 01/04 cells after 24 hrs by SDS-PAGE based gelatin zymography assay. The class given is functional, cell-based. A digest of the protocol:
(§1)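 Confluent SRA01/04 cells (DMEM, 20% heat-inactivated FBS, 37 °C, 5% CO2) treated 24 h with test sample at 0.25, 1, 4, 16, 64 µM plus PMA 10 nM or TNF-a 10 ng/mL. Media run on 10% SDS–PAGE with 0.6 mg/mL gelatin, incubated at 37 °C in Tris–HCl pH 7.5/CaCl2/ZnCl2, Coomassie-stained. Pro-MMP-9 bands quantified densitometrically, giving IC50, triplicate means.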

Data set [3] is described as follows: Inhibition of TNFalpha-stimulated pro MMP9 production in human SRA 01/04 cells after 24 hrs by SDS-PAGE based gelatin zymography assay. It is filed as functional, cell-based. A digest of the protocol: as §1
Data set [4] in a line: Ratio of IC50 for PMA-stimulated pro MMP9 production in human SRA 01/04 cells to IC50 for TNFalpha-stimulated pro MMP9 production in human SRA 01/04 cells. It is filed as functional.
The species entered for another data set is Homo sapiens. Put plainly: Inhibition of PMA-stimulated pro MMP9 production in human SRA 01/04 cells at 64 uM after 24 hrs by SDS-PAGE based gelatin zymography assay. The class given is functional, cell-based.

Consider `COc1c(OC)c(OC)c2c(=O)cc(-c3ccc(OCc4ccccc4)cc3)oc2c1OC`, for which the Activity entry in data set [1] is “Toxic”.

Take `COc1c(OC)c(OC)c2c(=O)cc(-c3cccc(OCc4ccccc4)c3)oc2c1OC`: the Activity entry in data set [1] is “Toxic”.

Regarding `COc1ccc(-c2cc(=O)c3c(OC)c(OC)c(OC)c(OC)c3o2)cc1` [TANGERETIN], the IC50 in data set [2] came out at 6.8 µM; in data set [3], 33.2 µM. For the same molecule, the Activity entry in data set [1] is “Non-toxic”.

Turning to `COc1c(OC)c(OC)c2c(=O)cc(-c3ccc(O)cc3)oc2c1OC`, the IC50 in data set [2] came to 2.6 µM; in data set [3] it was 14.3 µM. In addition, the Activity entry in data set [1] is given as “Non-toxic”.

Regarding `COc1c(OC)c(OC)c2c(=O)cc(-c3ccccc3O)oc2c1OC`, the “Ratio IC50” value in data set [4] is given as 170. Moreover, the IC50 came to 0.4 µM in data set [2] and 68 µM in data set [3]. Moreover, the Activity entry in data set [1] was “Non-toxic”.

With `COc1c(OC)c(O)c2c(=O)cc(-c3ccc(O)cc3)oc2c1OC` [XANTHOMICROL], the “Ratio IC50” value in data set [4] was 6. For the same molecule, the IC50 in data set [2] was determined as 3.5 µM; in data set [3], 22.3 µM. Also, the Activity entry in data set [1] is listed as “Non-toxic”.

Turning to `COc1ccccc1-c1cc(=O)c2c(OC)c(OC)c(OC)c(OC)c2o1`, the IC50 in data set [2] came to 13.7 µM; in data set [3], 24 µM. Further, in data set [1], the Activity entry is reported as “Non-toxic”.

Turning to `COc1cc(-c2cc(=O)c3c(O)c(OC)c(OC)c(OC)c3o2)ccc1O`, in data set [4], the Ratio IC50 was determined as 15. In addition, the IC50 in data set [2] is 0.7 µM; in data set [3], 10.6 µM. In addition, the Activity entry in data set [1] is “Non-toxic”.

As for `COc1ccc(-c2cc(=O)c3c(O)c(OC)c(OC)c(OC)c3o2)cc1O`, the IC50 was 1.5 µM in data set [2] and 29.6 µM in data set [3]. In addition, the Activity entry in data set [1] is “Non-toxic”. In the data set filed under Homo sapiens, the inhibition result is “inactive”.

For the molecule `COc1ccc(-c2cc(=O)c3c(O)c(OC)c(OC)c(OC)c3o2)cc1OC` [5-DEMETHYLNOBILETIN], the Ratio IC50 in data set [4] worked out at 14. Moreover, the IC50 in data set [2] was found to be 3 µM; in data set [3], 42.4 µM. The Activity result in data set [1] is reported as “Non-toxic”. Further, the inhibition result in the data set listed under Homo sapiens is “inactive”.

In the case of `COc1c(OC)c(OC)c2c(=O)cc(-c3cc(O)cc(O)c3)oc2c1OC`, the IC50 amounted to 8.1 µM in data set [2] and 24 µM in data set [3]. Also, the Activity entry in data set [1] is “Non-toxic”.

For the molecule `COc1c(OC)c(OC)c2c(=O)cc(-c3cccc(O)c3)oc2c1OC`, the IC50 in data set [2] was found to be 2.5 µM; in data set [3], 23.5 µM. In data set [1], the Activity entry is given as “Non-toxic”. The inhibition entry in the data set filed under Homo sapiens was “inactive”.

With `COc1cccc(-c2cc(=O)c3c(OC)c(OC)c(OC)c(OC)c3o2)c1`, the IC50 came to 5.5 µM in data set [2] and 15.5 µM in data set [3]. The Activity result in data set [1] was “Non-toxic”.

Turning to `COc1cc(OC)cc(-c2cc(=O)c3c(OC)c(OC)c(OC)c(OC)c3o2)c1`, the IC50 is 12 µM in data set [2] and 25.8 µM in data set [3]. The Activity entry in data set [1] is on record as “Non-toxic”.

By IC50 is commonly meant the midpoint of a concentration-inhibition curve.
